In brackets after ≈: the same amount, converted by molar mass. Blank lines part the entries; values can stand above or below the compound they belong to. Activity calls are given as the source filed them. The calls are words filed in the database; no cut-off is given here.
How the values were obtained:
[1] = molecular target: T1, Growth hormone secretagogue receptor type 1 (Homo sapiens, UniProt Q92847); assay: Agonist activity at human GHS receptor assessed as intracellular myo-IP1 secretion after 90 mins by HTRF analysis; format: functional, cell-based; settings: read-out: EC50
[2] = Clearance in Beagle dog at 1 mg/kg, iv or 2 mg/kg, po after 24 hrs by LC-MS/MS analysis; format: ADME, organism-based, Canis lupus familiaris; settings: in vivo
How it was run: (§1)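 Male/female beagles (2–5 y, 12–15 kg) were fasted overnight. IV: about 1 mg/Kg as a 15-min infusion to two animals, in 5% DMSO/95% SBE-β-CD (30% w/v) adjusted to pH 7.5. PO: about 2 mg/Kg by gavage, in the same vehicle or 0.5% HPMC/0.1% Tween 80 suspension. Jugular blood was drawn 0.03–24 h (IV) or 0.17–24 h (PO). K2-EDTA plasma analysed by LC-MS/MS.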

[3] = 1-octanol/aqueous buffer distribution coefficient, log D of compound at pH 7.4; format: physicochemical; settings: 1-octanol/aqueous buffer, read-out: logD
[4] = Half life in Beagle dog at 2 mg/kg, po after 24 hrs by LC-MS/MS analysis; format: ADME, organism-based, Canis lupus familiaris; settings: in vivo; how it was run: as §1
[5] = Apparent intrinsic permeability across apical to basolateral side in human Caco2 cells at pH 6.5; format: ADME, cell-based; settings: Caco-2, pH 6.5
[6] = Oral bioavailability in Beagle dog at 2 mg/kg after 24 hrs by LC-MS/MS analysis; format: ADME, organism-based, Canis lupus familiaris; settings: in vivo; how it was run: as §1
[7] = Ratio of unbound drug level in brain to plasma in Beagle dog at 1 mg/kg, iv or 2 mg/kg, po after 24 hrs by LC-MS/MS analysis; format: ADME, organism-based, Canis lupus familiaris; settings: read-out: K(p,uu,brain)
[8] = Apparent permeability across apical to basolateral side in human Caco2 cells at pH 7.4; format: ADME, cell-based; settings: Caco-2, pH 7.4
[9] = molecular target: T1, Growth hormone secretagogue receptor type 1; assay: Displacement of human [125I]-ghrelin from GHS-R1a (unknown origin) expressed in HEK293 cell membranes after 1 hr by radioligand binding assay; settings: read-out: IC50
[10] = Apparent permeability across basolateral to apical side in human Caco2 cells at pH 7.4; format: ADME, cell-based; settings: Caco-2, pH 7.4
[11] = Efflux ratio of apparent permeability across basolateral to apical over apical to basolateral side in human Caco2 cells; format: ADME, cell-based; settings: Caco-2
How it was run: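 Caco-2 monolayers; Papp measured in both directions at pH 7.4 (units 1E-6 cm/s). Efflux ratio taken as Papp basolateral-to-apical divided by Papp apical-to-basolateral.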

Canis familiaris [12] = assay: Increase in plasma IGF1 level in Beagle dog at 4 mg/kg, po measured after 4 to 7 hrs post dose by ELIS; format: functional, organism-based; settings: Canis lupus familiaris
How it was run: (§2)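 Dog blood taken before dosing and at 15, 30, 45 min and 1, 2, 4, 7, 12, 24 h post dose into K2EDTA tubes. Centrifuged at 4°C; plasma frozen below -80°C until IGF-1 analysis.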

[13] = Volume of distribution in Beagle dog at 1 mg/kg, iv or 2 mg/kg, po after 24 hrs by LC-MS/MS analysis; format: ADME, organism-based, Canis lupus familiaris; settings: in vivo; how it was run: as §1
[14] = molecular target: Voltage-gated inwardly rectifying potassium channel KCNH2 (Homo sapiens, UniProt Q12809); assay: Inhibition of human ERG expressed in CHO cells; format: cell-based
How it was run: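 hERG currents recorded from CHO cells expressing hERG.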

hERG (KCNH2) = hERG (KCNH2) (Homo sapiens, UniProt Q12809); assay: Inhibition of human ERG expressed in CHO cells at 11 uM relative to control; format: cell-based; settings: CHO cells that express hERG
[15] = Drug level in human liver microsomes treated with 1-Methyl-N-[(1S,2S)-1-{[(2S)-4-methylmorpholine-2-carbonyl]-amino}-2,3-dihydro-1H-inden-2-yl]-1H-indole-5-carboxamide by LC-MS/MS method; format: ADME, microsome
[16] = Drug level in rat hepatocytes treated with 1-Methyl-N-[(1S,2S)-1-{[(2S)-4-methylmorpholine-2-carbonyl]-amino}-2,3-dihydro-1H-inden-2-yl]-1H-indole-5-carboxamide by LC-MS/MS method; format: ADME, cell-based, Hepatocyte
[17] = Solubility of compound; format: physicochemical
Mu-type opioid receptor [18] = molecular target: T2, Mu-type opioid receptor (Homo sapiens, UniProt P35372); assay: Agonist activity at mu1-opioid receptor (unknown origin) by cell-based assay
[19] = Protein binding in human plasma; format: ADME, cell-free; settings: read-out: PPB (converted)
[20] = Time dependent inhibition of CYP450 in human liver microsomes; format: ADME
Cytochrome P450 3A4 = Cytochrome P450 3A4 (Homo sapiens, UniProt P08684); assay: Inhibition of CYP3A4 (unknown origin); format: ADME
Rattus norvegicus = assay: Renal clearance in Han-Wister rat at 1 mg/kg, iv bolus or 2 mg/kg, po after 24 hrs by LC-MS/MS analysis; format: ADME, organism-based; settings: in vivo
Canis familiaris [21] = assay: Increase in plasma IGF1 level in Beagle dog at 8 mg/kg, po measured after 24 hrs post dose by ELIS; format: functional, organism-based; settings: Canis lupus familiaris; how it was run: as §2
[22] = Drug elimination in Beagle dog urine by LC-MS/MS analysis; format: ADME, Canis lupus familiaris; settings: read-out: Drug excretion
Cytochrome P450 2C9 = Cytochrome P450 2C9 (Homo sapiens, UniProt P11712); assay: Inhibition of CYP2C9 (unknown origin); format: ADME
Cytochrome P450 2C19 [23] = molecular target: T3, Cytochrome P450 2C19 (Homo sapiens, UniProt P33261); assay: Inhibition of CYP2C19 (unknown origin); format: ADME
[24] = Clearance in Han-Wister rat at 1 mg/kg, iv bolus or 2 mg/kg, po after 24 hrs by LC-MS/MS analysis; format: ADME, organism-based; settings: Han-Wistar, in vivo
How it was run: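 Male Han Wistar rats (7–8 weeks, 200–300 g). IV bolus of about 1 mg/Kg via tail vein to two animals, in 5% DMSO/95% SBE-β-CD (30% w/v), pH 7.5. Oral dose of about 2 mg/Kg in the same vehicle. Jugular blood collected from pre-dose to 24 h. K2-EDTA plasma kept at -75±15 °C and analysed by LC-MS/MS.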

[25] = Intrinsic clearance in rat liver microsomes; format: ADME, microsome; settings: read-out: CLH
Cytochrome P450 2C19 [26] = molecular target: T3, Cytochrome P450 2C19; assay: Drug metabolism assessed as CYP2C19 (unknown origin)-mediated hydroxylation of methyl group of indole; format: ADME
[27] = Protein binding in dog plasma; format: ADME, cell-free, Canis lupus familiaris; settings: read-out: PPB (converted)
[28] = Fraction absorbed in Beagle dog at 2 mg/kg, po after 24 hrs by LC-MS/MS analysis; format: ADME, organism-based, Canis lupus familiaris; settings: in vivo, read-out: Fabs
[29] = Intrinsic clearance in dog liver microsomes; format: ADME, Canis lupus familiaris, microsome; settings: read-out: CLH
Mu-type opioid receptor [30] = molecular target: T2, Mu-type opioid receptor; assay: Agonist activity at mu1-opioid receptor (unknown origin)
Cytochrome P450 2D6 = Cytochrome P450 2D6 (Homo sapiens, UniProt P10635); assay: Inhibition of CYP2D6 (unknown origin); format: ADME
Cytochrome P450 1A2 = molecular target: T4, Cytochrome P450 1A2 (Homo sapiens, UniProt P05177); assay: Inhibition of CYP1A2 (unknown origin); format: ADME
T4 sequence (P05177 whole entry): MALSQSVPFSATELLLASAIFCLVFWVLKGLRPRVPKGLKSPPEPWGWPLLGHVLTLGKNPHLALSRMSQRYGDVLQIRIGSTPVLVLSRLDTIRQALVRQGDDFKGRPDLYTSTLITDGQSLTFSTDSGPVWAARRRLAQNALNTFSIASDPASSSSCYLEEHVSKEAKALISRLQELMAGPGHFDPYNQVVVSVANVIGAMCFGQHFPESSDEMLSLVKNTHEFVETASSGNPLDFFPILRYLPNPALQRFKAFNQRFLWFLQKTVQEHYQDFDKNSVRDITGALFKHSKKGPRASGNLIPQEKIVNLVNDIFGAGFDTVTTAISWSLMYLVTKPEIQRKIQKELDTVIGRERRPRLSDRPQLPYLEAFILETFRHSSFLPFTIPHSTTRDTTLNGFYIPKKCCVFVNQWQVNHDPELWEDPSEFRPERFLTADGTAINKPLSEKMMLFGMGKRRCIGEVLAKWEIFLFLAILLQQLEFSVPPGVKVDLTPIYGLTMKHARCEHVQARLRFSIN

[31] = Intrinsic clearance in human liver microsomes; format: ADME, microsome; settings: read-out: CLH
Canis familiaris [32] = species on record: Canis familiaris; assay: Drug metabolism in Beagle dog assessed as hydroxylation of 5-methyl of indole ring by LC-MS/MS analysis; format: ADME, organism-based, Canis lupus familiaris; settings: in vivo
[33] = Protein binding in rat plasma; format: ADME, cell-free; settings: read-out: PPB (converted)

T1 sequence (Q92847 whole entry): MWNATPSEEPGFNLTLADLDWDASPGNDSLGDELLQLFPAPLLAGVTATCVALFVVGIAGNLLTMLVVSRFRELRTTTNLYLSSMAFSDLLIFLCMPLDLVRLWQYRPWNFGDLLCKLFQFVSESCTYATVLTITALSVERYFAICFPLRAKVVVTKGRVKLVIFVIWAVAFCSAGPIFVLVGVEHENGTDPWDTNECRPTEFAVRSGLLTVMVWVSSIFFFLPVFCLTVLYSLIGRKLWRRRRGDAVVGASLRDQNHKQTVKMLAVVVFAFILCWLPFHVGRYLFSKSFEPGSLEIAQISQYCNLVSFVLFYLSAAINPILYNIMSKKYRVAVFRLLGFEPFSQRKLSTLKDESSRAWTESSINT
Chain of Voltage-gated inwardly rectifying potassium channel KCNH2 (Q12809 whole entry): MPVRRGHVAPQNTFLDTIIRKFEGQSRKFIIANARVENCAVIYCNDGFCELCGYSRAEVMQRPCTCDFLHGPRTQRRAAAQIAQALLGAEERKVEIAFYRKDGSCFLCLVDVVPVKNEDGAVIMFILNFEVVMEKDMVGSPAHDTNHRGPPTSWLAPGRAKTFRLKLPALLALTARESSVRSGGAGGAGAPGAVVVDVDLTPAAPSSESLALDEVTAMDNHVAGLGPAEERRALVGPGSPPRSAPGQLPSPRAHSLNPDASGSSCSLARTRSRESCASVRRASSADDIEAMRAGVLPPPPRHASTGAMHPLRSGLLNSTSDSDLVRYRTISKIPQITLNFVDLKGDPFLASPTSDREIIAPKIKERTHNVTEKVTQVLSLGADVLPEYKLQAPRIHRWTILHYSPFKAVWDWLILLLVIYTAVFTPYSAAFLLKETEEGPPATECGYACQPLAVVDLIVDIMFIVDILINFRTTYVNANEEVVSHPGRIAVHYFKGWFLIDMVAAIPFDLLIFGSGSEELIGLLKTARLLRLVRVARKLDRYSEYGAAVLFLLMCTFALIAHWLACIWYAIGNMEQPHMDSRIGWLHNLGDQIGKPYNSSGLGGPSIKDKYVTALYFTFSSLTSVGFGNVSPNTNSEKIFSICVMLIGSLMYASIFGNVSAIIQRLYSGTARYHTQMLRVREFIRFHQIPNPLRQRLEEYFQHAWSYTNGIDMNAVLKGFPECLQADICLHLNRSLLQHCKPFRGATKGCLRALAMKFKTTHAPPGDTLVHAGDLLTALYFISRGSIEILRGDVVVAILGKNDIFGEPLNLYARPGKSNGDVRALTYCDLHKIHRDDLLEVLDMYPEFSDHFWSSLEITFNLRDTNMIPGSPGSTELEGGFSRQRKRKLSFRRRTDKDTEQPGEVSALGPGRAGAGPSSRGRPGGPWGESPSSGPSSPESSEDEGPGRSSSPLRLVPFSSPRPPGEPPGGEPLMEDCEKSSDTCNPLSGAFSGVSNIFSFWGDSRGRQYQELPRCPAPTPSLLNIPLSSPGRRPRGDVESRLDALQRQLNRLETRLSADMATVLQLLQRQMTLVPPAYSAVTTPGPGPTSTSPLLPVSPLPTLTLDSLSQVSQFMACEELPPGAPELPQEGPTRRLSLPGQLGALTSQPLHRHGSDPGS
Chain of hERG (KCNH2) (Q12809 whole entry): as above
T2 sequence (P35372 whole entry): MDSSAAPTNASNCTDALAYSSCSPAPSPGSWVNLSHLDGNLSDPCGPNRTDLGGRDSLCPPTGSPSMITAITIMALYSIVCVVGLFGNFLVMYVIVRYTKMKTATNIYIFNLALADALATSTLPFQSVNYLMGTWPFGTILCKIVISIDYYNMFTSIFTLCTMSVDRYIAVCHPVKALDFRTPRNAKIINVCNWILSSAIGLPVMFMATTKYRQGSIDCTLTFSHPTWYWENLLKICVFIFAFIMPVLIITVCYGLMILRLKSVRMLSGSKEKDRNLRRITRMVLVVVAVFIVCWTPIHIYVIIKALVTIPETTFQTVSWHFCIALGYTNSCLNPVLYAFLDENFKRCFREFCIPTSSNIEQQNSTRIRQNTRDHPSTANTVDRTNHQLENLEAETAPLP
T3 sequence (P33261 whole entry): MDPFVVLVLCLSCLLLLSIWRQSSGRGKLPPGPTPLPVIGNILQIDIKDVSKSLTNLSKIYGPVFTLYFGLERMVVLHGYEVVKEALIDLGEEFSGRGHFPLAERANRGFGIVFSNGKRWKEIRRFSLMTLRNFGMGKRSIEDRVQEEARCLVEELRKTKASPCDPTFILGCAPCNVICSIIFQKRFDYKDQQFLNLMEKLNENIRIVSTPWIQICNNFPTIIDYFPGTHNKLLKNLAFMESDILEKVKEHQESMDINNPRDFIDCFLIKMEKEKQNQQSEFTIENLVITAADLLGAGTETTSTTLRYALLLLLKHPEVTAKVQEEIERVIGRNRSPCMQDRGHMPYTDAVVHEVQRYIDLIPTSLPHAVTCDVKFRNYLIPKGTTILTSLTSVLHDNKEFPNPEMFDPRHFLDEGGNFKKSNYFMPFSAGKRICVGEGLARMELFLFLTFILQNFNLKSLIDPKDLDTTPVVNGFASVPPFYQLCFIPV
Chain of Cytochrome P450 2C9 (P11712 whole entry): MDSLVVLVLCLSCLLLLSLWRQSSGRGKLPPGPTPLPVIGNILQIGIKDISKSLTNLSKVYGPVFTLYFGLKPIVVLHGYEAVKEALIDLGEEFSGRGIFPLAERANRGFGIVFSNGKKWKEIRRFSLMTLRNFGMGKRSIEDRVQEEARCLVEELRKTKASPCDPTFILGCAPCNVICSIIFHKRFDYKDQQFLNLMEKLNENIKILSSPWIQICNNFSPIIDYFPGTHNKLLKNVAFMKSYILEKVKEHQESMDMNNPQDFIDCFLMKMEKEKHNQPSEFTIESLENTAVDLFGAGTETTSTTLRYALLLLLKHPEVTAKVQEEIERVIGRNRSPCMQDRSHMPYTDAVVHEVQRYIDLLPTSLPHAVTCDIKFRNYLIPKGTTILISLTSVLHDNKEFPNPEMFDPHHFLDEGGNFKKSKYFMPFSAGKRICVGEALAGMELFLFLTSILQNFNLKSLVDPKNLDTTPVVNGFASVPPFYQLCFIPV
Chain of Cytochrome P450 3A4 (P08684 whole entry): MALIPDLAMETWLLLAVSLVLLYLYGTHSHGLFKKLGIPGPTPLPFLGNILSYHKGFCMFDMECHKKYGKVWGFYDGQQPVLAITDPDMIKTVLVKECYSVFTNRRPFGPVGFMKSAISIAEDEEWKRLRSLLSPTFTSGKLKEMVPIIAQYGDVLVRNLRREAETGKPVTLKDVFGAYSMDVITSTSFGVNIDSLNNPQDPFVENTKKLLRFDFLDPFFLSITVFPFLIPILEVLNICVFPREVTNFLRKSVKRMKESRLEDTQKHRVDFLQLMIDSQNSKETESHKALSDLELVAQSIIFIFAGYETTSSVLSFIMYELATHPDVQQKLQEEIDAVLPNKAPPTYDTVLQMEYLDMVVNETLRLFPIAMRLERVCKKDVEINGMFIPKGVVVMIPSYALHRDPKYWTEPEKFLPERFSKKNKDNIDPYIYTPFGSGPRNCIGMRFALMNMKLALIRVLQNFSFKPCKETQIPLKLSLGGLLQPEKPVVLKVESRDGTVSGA

Compound: Cc1ccc2[nH]c(C(=O)N[C@H]3Cc4ccccc4[C@@H]3NC(=O)[C@@H]3CN(C)CCO3)cc2c1
EC50 [1]: 1.4 nM
clearance [2]: 28 mL/min/kg
logD [3]: 3.7
half-life [4]: 1.2 h
Papp A→B [5]: 44.4 ×10⁻⁶ cm/s
bioavailability [6]: 39%
Kp uu at 24 h [7]: 0.292
Papp A→B [8]: 15.3 ×10⁻⁶ cm/s
IC50 [9]: 14 nM
Papp B→A [10]: 7.5 ×10⁻⁶ cm/s
efflux ratio [11]: 0.5
Activity (Canis familiaris [12]): Active
Vd [13]: 2.1 L/kg

Compound: Cc1ccc2[nH]c(C(=O)N[C@H]3Cc4ccccc4[C@H]3NC(=O)CCN(C)C)cc2c1
EC50 [1]: 100 nM
IC50 [9]: 69 nM
IC50 [14]: 25100 nM

Compound: Cc1ccc2[nH]c(C(=O)N[C@H]3Cc4ccccc4[C@H]3C(=O)NCCN(C)C)cc2c1
logD [3]: 2.3
inhibition at 11 µM (hERG (KCNH2)): 42%

Compound: Cn1ccc2cc(C(=O)N[C@H]3Cc4ccccc4[C@@H]3NC(=O)[C@@H]3CNCCO3)ccc21
EC50 [1]: 52 nM
Drug metabolism [15]: Metabolite_Detected
logD [3]: 1.8
Drug metabolism [16]: Metabolite_Detected

Compound: Cc1ccc2[nH]c(C(=O)N[C@@H]3Cc4ccccc4[C@@H]3NC(=O)CCN(C)C)cc2c1
EC50 [1]: 1500 nM
IC50 [9]: 1260 nM
IC50 [14]: 6310 nM

The remaining compounds from weak to strong by EC50 [1], led by results:

EC50 [1]: 14 nM
logD [3]: 3
IC50 [9]: 35 nM
Compound: Cc1ccc2[nH]c(C(=O)N[C@H]3Cc4ccccc4[C@@H]3NC(=O)c3cnccc3N)cc2c1

EC50 [1]: 5 nM
logD [3]: 2.5
IC50 [9]: 14 nM
microsomal CLint [31]: 26 µL/min/mg
Compound: Cc1ccc2[nH]c(C(=O)N[C@H]3Cc4ccccc4[C@@H]3C(=O)N(C)CCN(C)C)cc2c1
inhibition at 11 µM (hERG (KCNH2)): 50%

EC50 [1]: 2 nM
solubility [17]: 100 µM (≈ 39 µg/mL)
IC50 (Mu-type opioid receptor [18]): 234 nM
fraction unbound [19]: 0.88
clearance [2]: 18.8 to 26 mL/min/kg
TDI [20]: Not Active
IC50 (Cytochrome P450 3A4): > 20000 nM
CL (Rattus norvegicus): > 5%
logD [3]: 2.4
half-life [4]: 13.2 to 16.6 h
Papp A→B [5]: < 2.4 ×10⁻⁶ cm/s
dose excreted [22]: 2%
IC50 (Cytochrome P450 2C9): > 20000 nM
bioavailability [6]: 9 to 13%
IC50 (Cytochrome P450 2C19 [23]): > 20000 nM
clearance [24]: 170 mL/min/kg
microsomal CLint [25]: 48 µL/min/mg
Kp uu at 24 h [7]: < 0.02
Drug metabolism (Cytochrome P450 2C19 [26]): Metabolite_Detected
fraction unbound [27]: 0.92
Fa at 24 h [28]: 20%
microsomal CLint [29]: 9 µL/min/mg
Papp A→B [8]: 0.6 ×10⁻⁶ cm/s
IC50 [9]: 4 nM
IC50 (Mu-type opioid receptor [30]): 79.4 nM
IC50 (Cytochrome P450 2D6): > 20000 nM
Papp B→A [10]: 17.7 ×10⁻⁶ cm/s
IC50 (Cytochrome P450 1A2): > 20000 nM
microsomal CLint [31]: 4 to 9 µL/min/mg
efflux ratio [11]: 67.2
Vd [13]: 4.8 to 5.8 L/kg
Drug metabolism (Canis familiaris [32]): Metabolite_Detected
fraction unbound [33]: 0.96
Compound: CN(C)CCNC(=O)[C@H]1c2ccccc2C[C@@H]1NC(=O)c1cc2ccccc2[nH]1
Activity (Canis familiaris [21]): Active
IC50 [14]: 31600 nM

— ChEMBL document CHEMBL4130628, “Identification and Pharmacological Profile of an Indane Based Series of Ghrelin Receptor Full Agonists” (J Med Chem, 2018)
